Published values gathered from unrelated publications.
Compare with care: the assays were run in different laboratories.
CA12: Carbonic anhydrase 12 (CA12, Homo sapiens, UniProt O43570)
SLC6A3: Sodium-dependent dopamine transporter (SLC6A3, Homo sapiens, UniProt Q01959)
USP51: Ubiquitin carboxyl-terminal hydrolase 51 (USP51, Homo sapiens, UniProt Q70EK9)
DRD3: D(3) dopamine receptor (DRD3, Homo sapiens, UniProt P35462)
Lyn: Tyrosine-protein kinase Lyn (Lyn, Mus musculus, UniProt P25911)

SMILES | target | assay | system | conditions | inhibition [%]
N#CC1CSc2[nH]c(=O)sc2C1c1cn(-c2ccccc2)nc1-c1ccc(Br)cc1 (stereo not shown) | CA12 | enzyme activity, inhibitor, absorbance |  | 10 µM | 84.7
Clc1ccc(C(c2ccccc2)c2nnnn2CCCN2CCC(CCc3ccccc3)CC2)cc1 (stereo not shown) | SLC6A3 | transporter uptake, inhibitor | HEK293 | 1 µM | 78.4
Nc1ncnc2c1ncn2[C@@H]1O[C@H](CO)C[C@H]1O | USP51 | enzyme activity, inhibitor |  | 5 µM | 24
CCn1c2ccccc2c2cc(CNCCCN3CCOCC3)ccc21 | DRD3 | enzyme activity, inhibitor |  | 10 µM | 13.5
Fc1ccc(C(c2ccc(F)cc2)c2nnnn2CCCCN2CCN(Cc3ccccc3)CC2)cc1 | SLC6A3 | transporter uptake, inhibitor | HEK293 | 1 µM | 95.7
CNc1cc(Oc2cc(C(=O)Nc3cc(N4CCN(C)CC4)cc(C(F)(F)F)c3)ccc2C)ncn1 | Serine/threonine-protein kinase ATR (ATR, Homo sapiens, UniProt Q13535) | target engagement in cells, inhibitor, chemoproteomics | Huh-7 | 1 µM | -18
O=C(CCN1CCC(O)(c2ccc(F)cc2)C1)c1ccc2c(c1)OCCO2 (stereo not shown) | DRD3 | enzyme activity, inhibitor |  | 10 µM | 9
CCOC(=O)C1CSc2[nH]c(=O)sc2C1c1cn(-c2ccccc2)nc1-c1ccc(Cl)cc1 (stereo not shown) | CA12 | enzyme activity, inhibitor, absorbance |  | 10 nM | 27.6
CNC(=O)c1cc(Oc2ccc(NC(=O)Nc3ccc(Cl)c(C(F)(F)F)c3)cc2)ccn1 | Lyn | enzyme activity, inhibitor |  | 0.3 µM | 37
CCOC(=O)C1CSc2[nH]c(=O)sc2C1c1cn(-c2ccccc2)nc1-c1ccc(OC)cc1 (stereo not shown) | CA12 | enzyme activity, inhibitor, absorbance |  | 0.1 µM | 37.6
Clc1ccc(C(c2ccc(Cl)cc2)c2nnnn2CCCCN2CCC(Cc3ccccc3)CC2)cc1 | SLC6A3 | transporter uptake, inhibitor | HEK293 | 1 µM | 78.5
C=C1C[C@@]2(O)O[C@@]3(C[C@H]2C(C)C)[C@@H](C)CC[C@@H]13 | USP51 | enzyme activity, inhibitor |  | 5 µM | 11
Cc1ccc(Nc2nccc(N(C)c3ccc4c(C)n(C)nc4c3)n2)cc1S(N)(=O)=O | Lyn | enzyme activity, inhibitor |  | 10 µM | 97
COc1cc(NC(C)=O)c(Cl)cc1C(=O)Nc1nccs1 | Peroxisome proliferator-activated receptor gamma (PPARG, Homo sapiens, UniProt P37231) | cell-free assay |  | 10 µM | 31.6
C=CCn1c(SCC(=O)NC2=NN(c3ccccc3)C(=O)C2)nnc1-c1cccs1 | DRD3 | enzyme activity, inhibitor |  | 10 µM | -4.7
CCN(CC)CCNC(=O)c1c(C)[nH]c(/C=C2\C(=O)Nc3ccc(F)cc32)c1C | Lyn | enzyme activity, inhibitor |  | 0.3 µM | 40
COc1ccccc1O | USP51 | enzyme activity, inhibitor |  | 5 µM | 0
NS(=O)(=O)c1ccc(CCNCc2ccc(-c3ccccc3F)o2)cc1 | DRD3 | enzyme activity, inhibitor |  | 10 µM | 44.2
COc1ccc(C(C)=O)c(O)c1 | USP51 | enzyme activity, inhibitor |  | 5 µM | 18
O=C1NC(=S)C(=Cc2cn(-c3ccccc3)nc2-c2ccc(Br)cc2)S1 | CA12 | enzyme activity, inhibitor, absorbance |  | 0.1 µM | 11.1

SMILES | target | assay | system | conditions | inhibition [%]
FC(F)(F)c1cccc(-c2ccc(CNCCCN3CCOCC3)o2)c1 | DRD3 | enzyme activity, inhibitor |  | 10 µM | 50.7
Fc1ccc(C(c2ccc(F)cc2)c2nnnn2CCCCN2CCC(Cc3ccc(Cl)c(Cl)c3)CC2)cc1 | SLC6A3 | transporter uptake, inhibitor | HEK293 | 1 µM | 68.9
CCOC(=O)C1CSc2[nH]c(=O)sc2C1c1cn(-c2ccccc2)nc1-c1ccc(Br)cc1 (stereo not shown) | CA12 | enzyme activity, inhibitor, absorbance |  | 0.1 µM | 31.5
CC(O)c1ccc(-c2ccc(CNCCc3ccc(S(N)(=O)=O)cc3)o2)cc1 (stereo not shown) | DRD3 | enzyme activity, inhibitor |  | 10 µM | -9.5
C[C@H](CCC(=O)NCC(=O)O)[C@H]1CC[C@H]2[C@@H]3[C@H](O)C[C@@H]4C[C@H](O)CC[C@]4(C)[C@H]3C[C@H](O)[C@]12C | USP51 | enzyme activity, inhibitor |  | 5 µM | 0
CC(=O)O[C@H]1[C@H](O[C@@H]2[C@@H](O)[C@@H](O)[C@H](Oc3c(-c4ccc(O)cc4)oc4cc(O)cc(O)c4c3=O)O[C@H]2C)O[C@H](CO)[C@@H](O)[C@@H]1O | Aromatase (CYP19A1, Homo sapiens, UniProt P11511) | enzyme activity, inhibitor |  | 20 µg/mL | 58
Clc1ccc(C(c2ccccc2)c2nnnn2CCCCN2CCN(CCCc3ccccc3)CC2)cc1 (stereo not shown) | SLC6A3 | transporter uptake, inhibitor | HEK293 | 1 µM | 81.6
CCOC(=O)C1CSc2[nH]c(=O)sc2C1c1cn(-c2ccccc2)nc1-c1ccccc1 (stereo not shown) | CA12 | enzyme activity, inhibitor, absorbance |  | 1 µM | 46.7
Clc1ccc(C(c2ccc(Cl)cc2)c2nnnn2CCCCN2CCC(c3ccccc3)CC2)cc1 | SLC6A3 | transporter uptake, inhibitor | HEK293 | 1 µM | 90.1
O=C(c1ccc(F)cc1)N(Cc1ccccc1)C1CCCCC1 | Sodium- and chloride-dependent GABA transporter 1 (Slc6a1, Rattus norvegicus, UniProt P23978) | transporter uptake |  | 10 µM | 4
CC1CCC(C(C)C)C(O)C1 (racemic) | USP51 | enzyme activity, inhibitor |  | 5 µM | 37
c1ccc(C2CCN(CCCCn3nnnc3C(c3ccccc3)c3ccccc3)CC2)cc1 | SLC6A3 | transporter uptake, inhibitor | HEK293 | 1 µM | 93.9
CCCOC(=O)c1cc(O)c(O)c(O)c1 | USP51 | enzyme activity, inhibitor |  | 5 µM | 97
CS(=O)(=O)c1ccc(Nc2ccc3c(c2)OCO3)c([N+](=O)[O-])c1 | Solute carrier family 2, facilitated glucose transporter member 5 (SLC2A5, Homo sapiens, UniProt P22732) | transporter uptake, inhibitor | MCF7 | 25 µM | ~90
O=C(c1cccc(Cl)c1)N1CCN(CCNc2cc(=O)oc3ccccc23)CC1 | DRD3 | enzyme activity, inhibitor |  | 10 µM | -11.3
CC(C)=CCC[C@](C)(O)[C@H]1CC[C@]2(C)[C@@H]1[C@H](O)C[C@@H]1[C@@]3(C)CC[C@H](O[C@@H]4O[C@H](CO)[C@@H](O)[C@H](O)[C@H]4O[C@@H]4O[C@H](CO)[C@@H](O)[C@H](O)[C@H]4O)C(C)(C)[C@@H]3CC[C@]12C | USP51 | enzyme activity, inhibitor |  | 5 µM | 0
Cc1ccc(-c2nn(-c3ccccc3)cc2C2c3sc(=O)[nH]c3SC3C(=O)N(c4ccccc4)C(=O)C32)cc1 (stereo not shown) | CA12 | enzyme activity, inhibitor, absorbance |  | 0.1 µM | 33.2
CC(=O)Nc1ccc(N2CC(O)=C(c3nc4ccccc4[nH]3)C2=N)cc1 | DRD3 | enzyme activity, inhibitor |  | 10 µM | -23.2
O=C(c1ccc(Cl)cc1)N(Cc1ccccc1)C1CCCCC1 | Urotensin-2 receptor (UTS2R, Homo sapiens, UniProt Q9UKP6) | cell-free assay |  | 10 µM | 27.3
Clc1ccc(C(c2ccccc2)c2nnnn2CCCCN2CCN(CCc3ccccc3)CC2)cc1 (stereo not shown) | SLC6A3 | transporter uptake, inhibitor | HEK293 | 1 µM | 62.1
